Test results: ChEMBL document CHEMBL4831496, “Noncovalent EGFR T790M/L858R inhibitors based on diphenylpyrimidine scaffold: Design, synthesis, and bioactivity evaluation for the treatment of NSCLC” (Eur J Med Chem, 2021)
Activity calls are given as the source filed them. No cut-off for these calls is given here.

Experiments:
NCI-H1975 [1] = test: Induction of apoptosis in human NCI-H1975 cells assessed as viable cells at 0.125 uM incubated for 48 hrs by AnnexinV/FITC and propidium iodide staining based flow cytometry analysis (reference value: 94.9%); type: functional; conditions: read-out: Activity
NCI-H1975 [2] = test: Induction of apoptosis in human NCI-H1975 cells assessed as early apoptotic cells at 0.5 uM incubated for 48 hrs by AnnexinV/FITC and propidium iodide staining based flow cytometry analysis (reference value: 1.39%); type: functional
NCI-H1975 [3] = test: Antimigratory activity against human NCI-H1975 cells assessed as narrowing of scratch width at 0.5 to 2 uM incubated for 24 to 48 hrs by scratch wound healing assay based fluorescence microscopic analysis; type: functional, cell-based; conditions: dose 0.5-2 µM, time 24-48 hrs
Summary of the method: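 H1975 monolayers cultured 48 h at 37 °C, then scratched and washed with PBS. Cells treated at […] and imaged by fluorescence microscope at 0, 24 and 48 h, with an untreated negative control.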

NCI-H1975 [4] = test: Induction of cell cycle arrest in human NCI-H1975 cells assessed as accumulation of cells at S phase at 0.5 uM incubated for 48 hrs by propidium iodide staining based flow cytometry analysis (reference value: 11.72%); type: functional
NCI-H1975 [5] = test: Induction of apoptosis in human NCI-H1975 cells assessed as late apoptotic cells at 0.5 uM incubated for 48 hrs by AnnexinV/FITC and propidium iodide staining based flow cytometry analysis (reference value: 0.73%); type: functional
NCI-H1975 [6] = test: Induction of apoptosis in human NCI-H1975 cells assessed as late apoptotic cells at 2 uM incubated for 48 hrs by AnnexinV/FITC and propidium iodide staining based flow cytometry analysis (reference value: 0.73%); type: functional
[7] = Elimination half life in Sprague-Dawley rat at 25 mg/kg, iv measured for 24 hrs by LC-MS/MS analysis; type: ADME, organism-based; conditions: in vivo, read-out: beta t1/2 (converted)
Summary of the method: (§1)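 Male Sprague-Dawley rats (200 ± 20 g), acclimatised 1 week at 25 ± 2 °C, 50-60% RH; six rats given 25 mg/kg by tail vein. Retro-orbital blood into heparin at 10, 20, 40 min and 1, 2, 3, 4, 6, 8, 12, 24 h. Plasma ethyl acetate-extracted and quantified by LC-MS/MS, transition m/z 485.3/452.3.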

NCI-H1975 [8] = test: Induction of cell cycle arrest in human NCI-H1975 cells assessed as accumulation of cells at G2/M phase at 0.5 uM incubated for 48 hrs by propidium iodide staining based flow cytometry analysis (reference value: 30.23%); type: functional
ASPC1 = test: Antiproliferative activity against human ASPC1 cells assessed as reduction in cell viability incubated for 72 hrs by CCK8 assay; type: functional, cell-based; conditions: ASPC1, 72 h
Summary of the method: (§2)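 Cells kept as monolayers at 37 °C, 5% CO2, seeded 3000-4000/well for 12 h, then exposed to compounds for 72 h. CCK-8 added for 1-2 h at 37 °C, absorbance read at 450 nm. Each dose run in triplicate, experiment repeated at least three times. IC50 taken from dose-response curves.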

NCI-H1975 [9] = test: Induction of apoptosis in human NCI-H1975 cells assessed as early apoptotic cells at 2 uM incubated for 48 hrs by AnnexinV/FITC and propidium iodide staining based flow cytometry analysis (reference value: 1.39%); type: functional
NCI-H1975 [10] = test: Induction of cell cycle arrest in human NCI-H1975 cells assessed as accumulation of cells at S phase at 2 uM incubated for 48 hrs by propidium iodide staining based flow cytometry analysis (reference value: 11.72%); type: functional
NCI-H1975 [11] = test: Induction of cell cycle arrest in human NCI-H1975 cells assessed as accumulation of cells at G2/M phase at 2 uM incubated for 48 hrs by propidium iodide staining based flow cytometry analysis (reference value: 30.23%); type: functional
NCI-H1975 [12] = test: Induction of apoptosis in human NCI-H1975 cells assessed as early apoptotic cells at 0.125 uM incubated for 48 hrs by AnnexinV/FITC and propidium iodide staining based flow cytometry analysis (reference value: 1.39%); type: functional
NCI-H1975 [13] = test: Induction of apoptosis in human NCI-H1975 cells assessed as necrotic cells at 0.125 uM incubated for 48 hrs by AnnexinV/FITC and propidium iodide staining based flow cytometry analysis (reference value: 2.99%); type: functional
A-431 = test: Cytotoxicity against human A-431 cells harboring wild type EGFR assessed as reduction in cell viability incubated for 72 hrs by CCK8 assay; type: cell-based; conditions: A-431, 72 h; summary of the method: as §2
NCI-H1975 [14] = test: Induction of apoptosis in human NCI-H1975 cells assessed as necrotic cells at 2 uM incubated for 48 hrs by AnnexinV/FITC and propidium iodide staining based flow cytometry analysis (reference value: 2.99%); type: functional
A549 = test: Antiproliferative activity against human A549 cells harboring KRAS G12S mutant assessed as reduction in cell viability incubated for 72 hrs by CCK8 assay; type: functional, cell-based; conditions: A549, 72 h; summary of the method: as §2
NCI-H1975 [15] = test: Induction of cell cycle arrest in human NCI-H1975 cells assessed as accumulation of cells at S phase at 0.125 uM incubated for 48 hrs by propidium iodide staining based flow cytometry analysis (reference value: 11.72%); type: functional
[16] = AUC (0 to infinity) in Sprague-Dawley rat at 25 mg/kg, iv by LC-MS/MS analysis; type: ADME, organism-based; design: route intravenous, time infinity, dose 25 mg/kg; conditions: in vivo; summary of the method: as §1
[17] = Selectivity index, ratio of IC50 for human A-431 cells harboring wild type EGFR (unknown origin) to IC50 for human NCI-H1975 cells harboring EGFR L858R/T790M mutant
L02 = test: Antiproliferative activity against human L02 cells assessed as reduction in cell viability incubated for 72 hrs by CCK8 assay; type: cell-based; conditions: L02, 72 h
[18] = AUC (0 to t) in Sprague-Dawley rat at 25 mg/kg, iv measured for 24 hrs by LC-MS/MS analysis; type: ADME, organism-based; design: dose 25 mg/kg, time 24 hrs; conditions: in vivo; summary of the method: as §1
[19] = biological target: Epidermal growth factor receptor (Homo sapiens, UniProt P00533, L858R/T790M); test: Inhibition of EGFR L858R/T790M double mutant (unknown origin) measured after 60 mins by ADP-Glo kinase based luminescence assay
Chain of Epidermal growth factor receptor (P00533 25-1210 T790M/L858R limits assumed): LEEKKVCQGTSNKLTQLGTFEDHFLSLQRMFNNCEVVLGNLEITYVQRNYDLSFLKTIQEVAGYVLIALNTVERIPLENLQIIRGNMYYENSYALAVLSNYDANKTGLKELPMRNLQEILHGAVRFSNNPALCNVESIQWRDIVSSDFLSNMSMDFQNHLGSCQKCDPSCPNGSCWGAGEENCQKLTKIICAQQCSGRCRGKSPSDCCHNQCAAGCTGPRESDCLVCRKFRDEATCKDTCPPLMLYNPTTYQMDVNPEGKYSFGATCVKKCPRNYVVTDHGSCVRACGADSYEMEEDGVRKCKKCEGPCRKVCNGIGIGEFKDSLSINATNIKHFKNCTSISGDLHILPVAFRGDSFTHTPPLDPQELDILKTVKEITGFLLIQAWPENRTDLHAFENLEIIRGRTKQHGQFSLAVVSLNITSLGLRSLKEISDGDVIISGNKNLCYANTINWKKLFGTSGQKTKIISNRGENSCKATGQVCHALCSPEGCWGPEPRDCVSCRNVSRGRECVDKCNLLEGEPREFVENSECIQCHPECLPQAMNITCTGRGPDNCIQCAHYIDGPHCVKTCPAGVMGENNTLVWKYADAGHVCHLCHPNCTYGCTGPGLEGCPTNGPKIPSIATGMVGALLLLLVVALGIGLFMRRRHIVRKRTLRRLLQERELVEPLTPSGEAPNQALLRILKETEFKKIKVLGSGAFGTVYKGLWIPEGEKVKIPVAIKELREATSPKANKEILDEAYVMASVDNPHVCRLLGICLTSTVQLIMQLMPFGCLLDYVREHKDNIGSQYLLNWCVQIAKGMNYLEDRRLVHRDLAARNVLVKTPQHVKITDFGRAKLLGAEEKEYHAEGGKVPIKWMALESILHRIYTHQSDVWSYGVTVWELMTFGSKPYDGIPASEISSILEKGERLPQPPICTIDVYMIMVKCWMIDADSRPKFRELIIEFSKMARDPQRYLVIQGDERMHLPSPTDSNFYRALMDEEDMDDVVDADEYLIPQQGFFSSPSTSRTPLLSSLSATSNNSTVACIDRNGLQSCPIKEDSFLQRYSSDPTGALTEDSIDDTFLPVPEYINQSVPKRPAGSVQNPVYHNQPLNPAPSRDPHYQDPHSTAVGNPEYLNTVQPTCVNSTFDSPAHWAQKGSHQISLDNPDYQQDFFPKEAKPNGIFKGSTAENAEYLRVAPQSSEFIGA

NCI-H1975 [20] = test: Induction of cell cycle arrest in human NCI-H1975 cells assessed as accumulation of cells at G0/G1 phase at 0.5 uM incubated for 48 hrs by propidium iodide staining based flow cytometry analysis (reference value: 58.05%); type: functional
[21] = Clearance in Sprague-Dawley rat at 25 mg/kg, iv measured for 24 hrs by LC-MS/MS analysis; type: ADME, organism-based; conditions: in vivo; summary of the method: as §1
NCI-H1975 [22] = test: Induction of cell cycle arrest in human NCI-H1975 cells assessed as accumulation of cells at G2/M phase at 0.125 uM incubated for 48 hrs by propidium iodide staining based flow cytometry analysis (reference value: 30.23%); type: functional
[23] = Cytotoxicity against human HBE cells assessed as reduction in cell viability incubated for 72 hrs by CCK8 assay; type: cell-based; summary of the method: as §2
NCI-H1975 [24] = test: Induction of cell cycle arrest in human NCI-H1975 cells assessed as accumulation of cells at G0/G1 phase at 2 uM incubated for 48 hrs by propidium iodide staining based flow cytometry analysis (reference value: 58.05%); type: functional
[25] = MRT (0 to t) in Sprague-Dawley rat at 25 mg/kg, iv measured for 24 hrs by LC-MS/MS analysis; type: ADME, organism-based; conditions: in vivo; summary of the method: as §1

O=C(NO)c1ccccc1Nc1nc(Nc2ccc(OCCN3CCOCC3)cc2)ncc1Cl
viability at 0.125 µM (NCI-H1975 [1]): 95.7%
Activity (NCI-H1975 [2]): 15.53%
Activity (NCI-H1975 [3]): Active
Activity (NCI-H1975 [4]): 9.86%
Activity (NCI-H1975 [5]): 0.56%
Activity (NCI-H1975 [6]): 0.67%
half-life [7]: 571 min
Activity (NCI-H1975 [8]): 70.99%
IC50 (ASPC1): 169 nM
Activity (NCI-H1975 [9]): 90.55%
Activity (NCI-H1975 [10]): 10.83%
Activity (NCI-H1975 [11]): 31.9%
Activity (NCI-H1975 [12]): 4%
Activity (NCI-H1975 [13]): 0.01%
IC50 (A-431): 1070 nM
Activity (NCI-H1975 [14]): 0.14%
IC50 (A549): 97.7 nM
Activity (NCI-H1975 [15]): 15.08%
AUC(0-inf) [16]: 45200 ng·h/mL
Ratio IC50 [17]: 10.9
IC50 (L02): 3.05 µM
AUC(0-t) at 24 h [18]: 37600 ng·h/mL
IC50 [19]: 1.1 nM
Activity (NCI-H1975 [20]): 19.16%
clearance [21]: 9.23 mL/min/kg
Activity (NCI-H1975 [22]): 64.66%
IC50 [23]: 23.6 µM
Activity (NCI-H1975 [24]): 57.28%
MRT last at 24 h [25]: 8.2 h
